The test system of this data set is MS2 coat protein. The experiment in a line: apparent Kd, MS2 coat protein; higher = weaker binding; RNA-MaP array; FMN 200 µM where present. An outline of the steps:
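On Illumina sequencing-chip clusters, designs were transcribed by stalled E. coli RNA polymerase and titrated with SNAP-549-labelled MS2 coat protein (0.7 or 1.5 nM, doubling to 3 µM), without and then with constant ligand, in 100 mM Tris-HCl pH 7.5, 80 mM KCl, 4 mM MgCl2, BSA, DTT, yeast tRNA and Tween-20. Apparent Kd is the median of filtered per-cluster curve fits to green signal normalised to red-channel RNA signal and control-cluster median Fmax.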

[1] abbreviates: designed as: OFF switch for flavin mononucleotide, no ligand.
[2] abbreviates: ligand present: flavin mononucleotide, designed as: OFF switch for flavin mononucleotide.
Where [3] appears, read: designed as: ON switch for flavin mononucleotide, no ligand.
Setting [4] is: ligand present: flavin mononucleotide, designed as: ON switch for flavin mononucleotide.

What is called apparent Kd is a dissociation constant that holds for the conditions of the assay. Consider “UUAUUAUGUGUAGGAUAUGCAUAUUAUCAUUAUGCAGAAGGACAUGAGGAUCACCCAUGUAUAUUAUUAUUAUAUAUUAUAUAU”, for which the “apparent Kd” value came to 15.5 nM under setting [1] and 12.6 nM under setting [2].

On to “GUAGGACAUGAGGAUCACCCAUGUGGGAGGGAACGAGGAUAUGUGAAAGGAUUGAAGAGGACAGAAGGCGUGGAGG”, for which the “apparent Kd” value is 44.4 nM under setting [3] and 35.3 nM under setting [4].

For “GGGUGAGACGAGAAGGGAUUUUCACAUGAGGAUCACCCAUGUCGAGUAGUCAGGAUAUCGGGCCAUGAUUACCCUAUAGAAGAC”, the “apparent Kd” value is, setting by setting: under setting [3], 298 nM; under setting [4], 70.5 nM.

Take “CACUCGUGUCUAGGAUAUGAGUGACAAGCGCGAGAUUUUCUCACCGCUAGCUCAGAAGGAGACAUGAGGAUCACCCAUGUAAGG”: the “apparent Kd” value reads like this: under setting [1], 165 nM; under setting [2], 20.3 nM.

Regarding “GUUAGUUAAGGAUAUACUGGGAGCUGCGGCGUCUCGCCGCAACAUGAGGAUCACCCAUGUAGAAGGUGGCCAUU”, the “apparent Kd” value was 765 nM under setting [1] and 425 nM under setting [2].

Consider “GGCGAACGGGCUUACAUGAGGAUCACCCAUGUAGACUCAUGGUAGGAUAUGCUGAACAAAGUUCAGCAGAAGGGCCGGUGAGCU”, for which the “apparent Kd” value was determined as 86.6 nM under setting [3] and 46.3 nM under setting [4].

On to “AUCCGGCGUGUAGGAUAUGGAAAAGAUUAGAAACCAGAAGGACAUGAGGAUCACCCAUGUACAUGUAAACAGUCAUCACCGGAA”, for which the “apparent Kd” value by setting is: under setting [1], 12.2 nM; under setting [2], 35.1 nM.

On to “GAGCGAAAGCUCAAUGUCGAUAGCAGAAGGACAUGUAAAAUCAUGAAAACAUGAGGAUCACCCAUGUAGGAUAUGCUAUCGACU”, for which the “apparent Kd” value runs as follows: under setting [1], 23 nM; under setting [2], 371 nM.

For the sequence “GGAUCGAAUGUGAGGAUAUGCAGGUCCUUGGAUCUGCAGAAGGCACAUGAGGAUCACCCAUGUGACCAAGAUCC”, the “apparent Kd” value is 50 nM under setting [1] and 548 nM under setting [2].

Turning to “CGGCGCUGUCGAGAGGAUAUGCGGUGAUGGACAUGAGGAUCACCCAUGUUAGCGAUAGCAUCACGGUAGAAGGCUCUUACGCCUG”, the “apparent Kd” value was 378 nM under setting [3] and 174 nM under setting [4].

For the sequence “UAUAUAUAGUAAGGAUAUGUAUUUAGUUUAUAAACAGAAGGUACUGACAUGAGGAUCACCCAUGUUUUAGUGUGGGCAUGUAGA”, the “apparent Kd” value was determined as 87.7 nM under setting [1] and 127 nM under setting [2].

With “CAGCCCUGAGGAUAUCCAUCCUUGUACAUGAGGAUCACCCAUGUUUUCCUCUGGGCUUUGGGAGAAGGCAGGUAUC”, the “apparent Kd” value is, setting by setting: under setting [1], 74.6 nM; under setting [2], 77.1 nM.

For “UGUCGGAGCAGAGGAUAUUACAUGAGGAUCACCCAUGUAUGAACCAAUAGCUGGAAACAGCUAUGUAAGAAGGCUGCUCCGACA”, the “apparent Kd” value is, setting by setting: under setting [1], 5.31 nM; under setting [2], 9.42 nM.

For “UAUUUAUUAGAGAAGGUACAUACAAUUAACAACAUACAUGAGGAUCACCCAUGUUGGUGAAUAAGUAAGGAUAUUUAAUACUUU”, the “apparent Kd” value is 31.3 nM under setting [1] and 17.6 nM under setting [2].

“UGGAUGUAGGAGAAGGAGGACUUCAUGAGGAUCACCCAUGUGUUAGUACUUAGGAUAUUUGACAACAUGAGGAUCACCCAUGUG”: the “apparent Kd” value is, setting by setting: under setting [3], 105 nM; under setting [4], 96.4 nM.

For “AAAACAUGAGGAUCACCCAUGUAAAGAUCAGUUAAUAGAGGUGAGGAUAUACGAACUUAAAGGUAGUAGAAGGCACUGGGUACA”, the “apparent Kd” value by setting is: under setting [3], 35.9 nM; under setting [4], 30 nM.

On to “UAUGGUUAAGUCAGGAUAUGCUCAUAGAGGUCUGUGCAGAAGGGACAUGAGGAUCACCCAUGUAUGGUCGUGUU”, for which the “apparent Kd” value reads like this: under setting [1], 254 nM; under setting [2], 237 nM.

On to “UAUAAUCGAGGAUAUACAUGAGGAUCACCCAUGUGUUGCCGCGUGAUGUGUUUGUCAGGUAGAAGGCGAUUAUA”, for which the “apparent Kd” value reads like this: under setting [1], 200 nM; under setting [2], 43.8 nM.

“GACAUGAGGAUCACCCAUGUACAGAUAGAGGAACUCUAAUUGAGAAGGGACUUGAAACAAUCAUGUCAGGAUAUCAGUGGCGAC”: the “apparent Kd” value came out at 86.7 nM under setting [3] and 41 nM under setting [4].

Regarding “AAAGGUUGAGGAUAUGCGUGGAAAAAGUGUAUUCAAAAAAAACAUGAGGAUCACCCAUGUAGAAGGCGACCAAA”, the “apparent Kd” value under setting [1] was determined as 93.6 nM and the “apparent Kd” value under setting [2] is 245 nM.

These data come from the EternaBench riboswitch data.
